ChEMBL document CHEMBL1275346, “Halogenation of 4-hydroxy/amino-3-methoxyphenyl acetamide TRPV1 agonists showed enhanced antagonism to capsaicin” (Bioorg Med Chem, 2010)

Columns and labels:
[1] = target: T1, Transient receptor potential cation channel subfamily V member 1 (Rattus norvegicus, UniProt O35433); assay: Displacement of [3H]RTX from rat TRPV1 expressed in CHO cells; type: cell-based
Procedure, shortened: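 Binding competition against [³H]RTX on rat TRPV1 heterologously expressed in CHO cells. Mean ± SEM from three or more experiments.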

[2] = target: Transient receptor potential cation channel subfamily V member 1 (Rattus norvegicus) (UniProt O35433); assay: Agonist activity at rat TRPV1 expressed in CHO cells assessed as increase of capsaicin-induced calcium uptake relative to capsaicin; type: functional, cell-based
Procedure, shortened: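 ⁴⁵Ca²⁺ uptake in CHO cells heterologously expressing rat TRPV1. Agonist efficacy is given as % of the maximal calcium uptake induced by 300 nM capsaicin. Mean ± SEM from three or more experiments.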

[3] = target: Transient receptor potential cation channel subfamily V member 1 (Rattus norvegicus) (UniProt O35433); assay: Partial antagonist activity at rat TRPV1 expressed in CHO cells assessed as inhibition of capsaicin-induced calcium uptake; type: functional, cell-based; conditions: concentration not given here
Procedure, shortened: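 ⁴⁵Ca²⁺ uptake antagonism assay in CHO cells heterologously expressing rat TRPV1. The value is the extent of partial antagonism of capsaicin-induced uptake. Mean ± SEM from three or more experiments.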

[4] = target: T1, Transient receptor potential cation channel subfamily V member 1; assay: Agonist activity at rat TRPV1 expressed in CHO cells assessed as increase of capsaicin-induced calcium uptake; type: functional, cell-based
Procedure, shortened: (§1)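 Functional ⁴⁵Ca²⁺ uptake assay in CHO cells heterologously expressing rat TRPV1. Values are mean ± SEM from three or more experiments.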

[5] = target: T1, Transient receptor potential cation channel subfamily V member 1; assay: Antagonist activity at rat TRPV1 expressed in CHO cells assessed as inhibition of capsaicin-induced calcium uptake; type: functional, cell-based; procedure, shortened: as §1

T1 sequence (O35433 whole entry): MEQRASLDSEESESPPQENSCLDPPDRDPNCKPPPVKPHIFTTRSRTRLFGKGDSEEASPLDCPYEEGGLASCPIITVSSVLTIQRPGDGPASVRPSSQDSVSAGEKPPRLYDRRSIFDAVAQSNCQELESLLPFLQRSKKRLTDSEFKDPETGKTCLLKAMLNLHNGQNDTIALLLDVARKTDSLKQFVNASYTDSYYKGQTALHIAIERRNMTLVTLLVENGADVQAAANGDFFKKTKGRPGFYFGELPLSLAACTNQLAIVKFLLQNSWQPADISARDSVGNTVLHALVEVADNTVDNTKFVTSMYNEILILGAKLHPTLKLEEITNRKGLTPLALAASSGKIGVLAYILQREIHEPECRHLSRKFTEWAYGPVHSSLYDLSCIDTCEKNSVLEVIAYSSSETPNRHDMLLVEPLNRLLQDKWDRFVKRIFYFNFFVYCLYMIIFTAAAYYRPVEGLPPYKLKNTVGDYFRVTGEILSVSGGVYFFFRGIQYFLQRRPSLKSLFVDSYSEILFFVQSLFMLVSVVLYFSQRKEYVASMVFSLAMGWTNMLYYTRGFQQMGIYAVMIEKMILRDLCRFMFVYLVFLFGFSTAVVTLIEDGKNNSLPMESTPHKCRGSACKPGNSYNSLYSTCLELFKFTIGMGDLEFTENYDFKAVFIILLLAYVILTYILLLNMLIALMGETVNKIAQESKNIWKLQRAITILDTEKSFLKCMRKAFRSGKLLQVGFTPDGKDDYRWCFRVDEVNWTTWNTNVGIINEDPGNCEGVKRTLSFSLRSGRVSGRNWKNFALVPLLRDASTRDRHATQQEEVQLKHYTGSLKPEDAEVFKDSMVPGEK
Sequence of Transient receptor potential cation channel subfamily V member 1 (Rattus norvegicus) (O35433 whole entry): as above

In the case of COc1cc(CC(=O)NCC(COC(=O)C(C)(C)C)Cc2ccc(C(C)(C)C)cc2)c(Cl)cc1OC(C)=O (stereo not given), the Ki [1] is reported as 25.1 nM, the Activity [2] is reported as 53% and the inhibition [3] is reported as 36%.

In the case of COc1cc(CC(=O)NCc2ccc(C(C)(C)C)cc2)c(Cl)cc1O, the Ki [1] is reported as 486 nM, the EC50 ([4]; read-out: EC50) is reported as 135 nM and the Ki ([5]; cho) is reported as “Not Active”.

COc1cc(CC(=O)NCC(COC(=O)C(C)(C)C)Cc2ccc(C(C)(C)C)cc2)cc(Cl)c1N (stereo not given) was tested, and the Ki [1] was 33.5 nM, the EC50 ([4]; cho) was “Not Active” and the Ki ([5]; read-out: Ki) was 4.09 nM.

COc1cc(CC(=O)NCc2ccc(C(C)(C)C)cc2)cc(I)c1O was tested, and the Ki [1] was 89 nM, the EC50 ([4]; cho) was “Not Active” and the Ki ([5]; read-out: Ki) was 17.2 nM.

CC(C)(C)C(=O)OCC(CNC(=O)Cc1ccc(N)c(Br)c1)Cc1ccc(C(C)(C)C)cc1 (stereo not given) was tested, and the Ki [1] was 57 nM, the Activity [2] was 59% and the inhibition [3] was 27%.

Work on COc1cc(CC(=O)NCc2ccc(C(C)(C)C)cc2)c(I)cc1OC(C)=O yielded a Ki [1] of 378 nM, an Activity [2] of 8% and an inhibition [3] of 85%.

CC(C)(C)C(=O)OCC(CNC(=O)Cc1cc(Br)c(N)c(Br)c1)Cc1ccc(C(C)(C)C)cc1 (stereo not given) was tested, and the Ki [1] was 11.3 nM, the EC50 ([4]; cho) was “Not Active” and the Ki ([5]; read-out: Ki) was 4.3 nM.

With COc1cc(CC(=O)NCC(COC(=O)C(C)(C)C)Cc2ccc(C(C)(C)C)cc2)c(Br)cc1O (stereo not given) the Ki [1] was 25.3 nM, the Activity [2] was 21% and the inhibition [3] was 76%.

For COc1cc(CC(=O)NCc2ccc(C(C)(C)C)cc2)cc(Cl)c1O, the Ki [1] was 164 nM, the Activity [2] was 25% and the inhibition [3] was 66%.

With COc1cc(CC(=O)NCC(COC(=O)C(C)(C)C)Cc2ccc(C(C)(C)C)cc2)cc(Br)c1N (stereo not given) the Ki [1] was 79.1 nM, the EC50 ([4]; cho) was “Not Active” and the Ki ([5]; read-out: Ki) was 3.4 nM.

With COc1cc(CC(=O)NCc2ccc(C(C)(C)C)cc2)cc(I)c1OC(C)=O the Ki [1] was 94 nM, the EC50 ([4]; cho) was “Not Active” and the Ki ([5]; read-out: Ki) was 47.9 nM.

With CC(C)(C)C(=O)OCC(CNC(=O)Cc1cc(Br)cc(Br)c1)Cc1ccc(C(C)(C)C)cc1 (stereo not given) the Ki [1] was 210 nM, the EC50 ([4]; cho) was “Not Active” and the Ki ([5]; read-out: Ki) was 108 nM.

For COc1cc(CC(=O)NCc2ccc(C(C)(C)C)cc2)c(Br)cc1O, the Ki [1] was 364 nM, the Activity [2] was 37% and the inhibition [3] was 42%.

In the case of COc1cc(CC(=O)NCC(COC(=O)C(C)(C)C)Cc2ccc(C(C)(C)C)cc2)cc(Cl)c1O (stereo not given), the Ki [1] is reported as 31 nM, the Activity [2] is reported as 25% and the inhibition [3] is reported as 76%.

With COc1cc(CC(=O)NCC(COC(=O)C(C)(C)C)Cc2ccc(C(C)(C)C)cc2)c(I)cc1OC(C)=O (stereo not given) the Ki [1] was 19.5 nM, the EC50 ([4]; cho) was “Not Active” and the Ki ([5]; read-out: Ki) was 53 nM.

COc1cc(CC(=O)NCC(COC(=O)C(C)(C)C)Cc2ccc(C(C)(C)C)cc2)ccc1N (stereo not given) was tested, and the Ki [1] was 108 nM, the EC50 ([4]; read-out: EC50) was 22.9 nM and the Ki ([5]; cho) was “Not Active”.

Compound COc1cc(CC(=O)NCC(COC(=O)C(C)(C)C)Cc2ccc(C(C)(C)C)cc2)c(Cl)cc1O (stereo not given) has a Ki [1] of 37.6 nM, an Activity [2] of 61% and an inhibition [3] of 39%.

With COc1cc(CC(=O)NCC(COC(=O)C(C)(C)C)Cc2ccc(C(C)(C)C)cc2)cc(Br)c1OC(C)=O (stereo not given) the Ki [1] was 13.6 nM, the EC50 ([4]; cho) was “Not Active” and the Ki ([5]; read-out: Ki) was 72 nM.

With COc1cc(CC(=O)NCc2ccc(C(C)(C)C)cc2)cc(Br)c1OC(C)=O the Ki [1] was 166 nM, the Activity [2] was 9% and the inhibition [3] was 89%.

COc1cc(CC(=O)NCC(COC(=O)C(C)(C)C)Cc2ccc(C(C)(C)C)cc2)cc(Br)c1O (stereo not given) was tested, and the Ki [1] was 9.4 nM, the EC50 ([4]; cho) was “Not Active” and the Ki ([5]; read-out: Ki) was 8.77 nM.

With COc1cc(CC(=O)NCC(COC(=O)C(C)(C)C)Cc2ccc(C(C)(C)C)cc2)cc(Cl)c1OC(C)=O (stereo not given) the Ki [1] was 21 nM, the Activity [2] was 28% and the inhibition [3] was 58%.

Compound CC(C)(C)C(=O)OCC(CNC(=O)Cc1ccc(N)c(Cl)c1)Cc1ccc(C(C)(C)C)cc1 (stereo not given) has a Ki [1] of 790 nM, an Activity [2] of 85% and an inhibition [3] of 24%.

With COc1cc(CC(=O)NCC(COC(=O)C(C)(C)C)Cc2ccc(C)c(C)c2)cc(Br)c1O (stereo not given) the Ki [1] was 56.4 nM, the Activity [2] was 43% and the inhibition [3] was 62%.

For COc1cc(CC(=O)NCc2ccc(C(C)(C)C)cc2)ccc1O, the Ki [1] was 667 nM, the EC50 ([4]; read-out: EC50) was 82 nM and the Ki ([5]; cho) was “Not Active”.

With COc1cc(CC(=O)NCc2ccc(C(C)(C)C)cc2)c(Cl)cc1OC(C)=O the Ki [1] was 388 nM, the Activity [2] was 83% and the inhibition [3] was 62%.

CC(C)(C)C(=O)OCC(CNC(=O)Cc1cc(Br)c(O)c(Br)c1)Cc1ccc(C(C)(C)C)cc1 (stereo not given) was tested, and the Ki [1] was 20.2 nM, the EC50 ([4]; cho) was “Not Active” and the Ki ([5]; read-out: Ki) was 10.7 nM.

In the case of CC(C)(C)C(=O)OCC(CNC(=O)Cc1cc(Cl)c(O)c(Cl)c1)Cc1ccc(C(C)(C)C)cc1 (stereo not given), the Ki [1] is reported as 9.3 nM, the EC50 ([4]; cho) is reported as “Not Active” and the Ki ([5]; read-out: Ki) is reported as 4.26 nM.

For COc1cc(CC(=O)NCC(COC(=O)C(C)(C)C)Cc2ccc(C(C)(C)C)cc2)ccc1NS(C)(=O)=O (stereo not given), the Ki [1] was 84.5 nM, the Activity [2] was 72% and the inhibition [3] was 15%.

For COc1cc(CC(=O)NCC(COC(=O)C(C)(C)C)Cc2ccc(C(C)(C)C)cc2)ccc1O (stereo not given), the Ki [1] was 13.1 nM, the EC50 ([4]; read-out: EC50) was 4.08 nM and the Ki ([5]; cho) was “Not Active”.

COc1cc(CC(=O)NCc2ccc(C(C)(C)C)cc2)cc(Br)c1O was tested, and the Ki [1] was 91 nM, the Activity [2] was 11% and the Ki ([5]; read-out: Ki) was 168 nM.

COc1cc(CC(=O)NCc2ccc(C(C)(C)C)cc2)cc(Cl)c1OC(C)=O was tested, and the Ki [1] was 205 nM, the Activity [2] was 22% and the Ki ([5]; read-out: Ki) was 570 nM.

CCCCCCCCC(=O)NCc1cc(OC)c(O)cc1I was tested, and the EC50 ([4]; cho) was “Not Active”.

COc1cc(CC(=O)NCC(COC(=O)C(C)(C)C)Cc2ccc(C(C)(C)C)cc2)c(Br)cc1OC(C)=O (stereo not given) gave a Ki [1] of 34.9 nM, an Activity [2] of 22% and an inhibition [3] of 63%.

COc1cc(CC(=O)NCc2ccc(C(C)(C)C)cc2)c(Br)cc1OC(C)=O gave a Ki [1] of 393 nM, an Activity [2] of 60% and an inhibition [3] of 59%.

Compound COc1cc(CC(=O)NCC(COC(=O)C(C)(C)C)Cc2ccc(C)c(C)c2)cc(I)c1O (stereo not given) has a Ki [1] of 1630 nM, an Activity [2] of 6% and a Ki ([5]; read-out: Ki) of 225 nM.

For COc1cc(CC(=O)NCC(COC(=O)C(C)(C)C)Cc2ccc(C(C)(C)C)cc2)cc(I)c1O (stereo not given), the Ki [1] was 22 nM, the EC50 ([4]; cho) was “Not Active” and the Ki ([5]; read-out: Ki) was 2.8 nM.

CC(C)(C)C(=O)OCC(CNC(=O)Cc1cc(Cl)c(N)c(Cl)c1)Cc1ccc(C(C)(C)C)cc1 (stereo not given) was tested, and the Ki [1] was 9.43 nM, the EC50 ([4]; cho) was “Not Active” and the Ki ([5]; read-out: Ki) was 3.96 nM.

COc1cc(CC(=O)NCC(COC(=O)C(C)(C)C)Cc2ccc(C(C)(C)C)cc2)c(I)cc1O (stereo not given) was tested, and the Ki [1] was 20.9 nM, the EC50 ([4]; cho) was “Not Active” and the Ki ([5]; read-out: Ki) was 13.5 nM.

Work on CC(C)(C)C(=O)OCC(CNC(=O)Cc1ccc(O)c(Br)c1)Cc1ccc(C(C)(C)C)cc1 (stereo not given) yielded a Ki [1] of 25.1 nM, an Activity [2] of 72% and an inhibition [3] of 38%.

Compound COc1cc(CC(=O)NCC(COC(=O)C(C)(C)C)Cc2ccc(C(C)(C)C)cc2)c(Br)cc1NS(C)(=O)=O (stereo not given) has a Ki [1] of 42.9 nM, an Activity [2] of 14% and an inhibition [3] of 64%.

In the case of COc1cc(CC(=O)NCC(COC(=O)C(C)(C)C)Cc2ccc(C)c(C)c2)c(I)cc1O (stereo not given), the Ki [1] is reported as 116 nM, the Activity [2] is reported as 23% and the inhibition [3] is reported as 53%.

For COc1cc(CC(=O)NCc2ccc(C(C)(C)C)cc2)c(I)cc1O, the Ki [1] was 850 nM, the Activity [2] was 17% and the inhibition [3] was 55%.

With COc1cc(CC(=O)NCC(COC(=O)C(C)(C)C)Cc2ccc(C(C)(C)C)cc2)cc(I)c1OC(C)=O (stereo not given) the Ki [1] was 20.3 nM, the EC50 ([4]; cho) was “Not Active” and the Ki ([5]; read-out: Ki) was 19.1 nM.

COc1cc(CC(=O)NCC(COC(=O)C(C)(C)C)Cc2ccc(C)c(C)c2)cc(I)c1OC(C)=O (stereo not given) gave a Ki [1] of 4530 nM, an Activity [2] of 12% and an inhibition [3] of 59%.
